According to PMC4514009 (Journal of Radioanalytical and Nuclear Chemistry, 2010):

Test system: NMDAR
Test: Autoradiography of NMDAR in vitro by storage phosphor imaging
Type: binding, Sprague–Dawley (SD) rat
Details: EB 0.3 mg pretreatment of slides
In short: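 Sagittal brain sections from one healthy Sprague–Dawley rat (290 g) were fixed and air-dried, then shaken 30 min at room temperature in 50 mM Tris–HCl (pH 7.4) with 120 mM NaCl. EB 0.3 mg (60 μL) or saline was applied to the slides, which were preincubated 30 min at room temperature, then incubated with the radiotracer. They were washed three times for 30 min in ice-cold Tris–HCl and exposed 30 min to a phosphor screen. DLU mm−2 were read by ROI, and hippocampus/thalamus ratios were taken per section.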

O=c1c2ccccc2[se]n1-c1ccccc1 [EB, Ebselen]
effect on accumulation of ^99mTc-PQQ in hippocampus and cortex: can be inhibited
